Each structure is given as a SMILES string. Entries after “also recorded” stand apart in the source; their conditions may differ.

For one series, the target named is CDK1/cyclin B1 (Homo sapiens, UniProt P06493). The experiment in a line: In vitro CDK1 kinase assay. As to conditions: for inhibition of CDK1 enzyme activity: quantification of band intensities, Fig. 1C/D, H1 histones; for effect on CDK1 enzyme activity (in words): in vitro kinase assay, H1 histone phosphorylation. It is filed as biochemical. In a few lines: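 Purified CDK1/cyclin B1 complex in kit reaction buffer, pre-incubated with test compound at various concentrations for 10 min at room temperature. Phosphorylation run with 15 µM ATP, 2 µCi [γ-32P]ATP and 5 µg H1 histone at 30°C for 20 min, then stopped with 20 mM EDTA (final). Products resolved by 10% SDS-PAGE and autoradiographed; bands quantified as percent of control. Done 3–6 independent times.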

The target of series [1] is T1, CDK2/cyclin A2 (Homo sapiens, UniProt P24941). The series is described as follows: In vitro CDK2 kinase assay. Type of series: biochemical. As to conditions: for effect on CDK2 enzyme activity (in words): 0.5 mM (Fig. 7), pre-incubated 10 min, H1 histones. In a few lines:
(§1)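 Kinases were purified CDK2/cyclin A2, CDK4/cyclin D1 and CDK6/cyclin D1, each pre-incubated with test compound for 10 min at room temperature, mostly at 0.5 mM, with some dose series. Reaction used 15 µM ATP, 2 µCi [γ-32P]ATP and 5 µg protein substrate (H1 histone for CDK2) at 30°C for 20 min, stopped with 20 mM EDTA. Read by SDS-PAGE autoradiography, bands expressed as percent of control.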

The target of a further series is CDK4/cyclin D1 (Homo sapiens, UniProt P11802). The experiment in a line: In vitro CDK4 kinase assay. Type of series: biochemical. The following applies: for effect on CDK4 enzyme activity (in words): 0.5 mM (Fig. 7E, F), Rb substrate. In a few lines:
as §1

In the next series the target is CDK6/cyclin D1 (Homo sapiens, UniProt Q00534). The experiment in a line: In vitro CDK6 kinase assay. It is filed as biochemical. As to conditions: for effect on CDK6 enzyme activity (in words): 0.5 mM (Fig. 7G, H), Rb substrate; for inhibition at 500 µM: read-out: inhibition of CDK6 activity. In outline:
as §1

A short description of another series: MTT cytotoxicity assay. It is filed as cell-based, human. The following applies: human, HCT-116 colorectal carcinoma cells. In outline: (§2)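 HCT-116 cells kept in McCoy's 5A with 10% FBS, seeded overnight at 20,000 cells/well, then exposed to test compounds at various concentrations for 72 h. Viability read by MTT. IC50 taken from the concentration series. Experiments repeated 3–6 times independently.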
Background: Tetrazolium dyes change colour on reduction, which living cells bring about.

The subject of the next series is HCT-116 cells. The experiment in a line: MTT cytotoxicity assay. Type of series: cell-based, human. The following applies: Homo sapiens, HCT-116, 72 h, read-out: MTT assay HCT-116 72 h (IC50). In outline:
as §2

Series [2] concerns the target cellular CDK1 in HCT-116 cells (Homo sapiens, UniProt P06493). The experiment in a line: Acetylation of cellular CDK1 in HCT-116 cells. Type of series: cell-based. The following applies: 0.25–2.5 mM, 12 h.
In series [3] the target is T1, CDK2/cyclin A2. The following applies: in vitro kinase assays; cited from earlier work.
The conditions of series [4]: cited from earlier work.
The mark [5] stands for this setting: CDK1 IC50, Table III, purified CDK1 enzyme.
The mark [6] stands for this setting: CDK1 IC50, text, dose-dependent inhibition, Fig. 1E-H.

Chain of CDK1/cyclin B1 (P14635 whole entry): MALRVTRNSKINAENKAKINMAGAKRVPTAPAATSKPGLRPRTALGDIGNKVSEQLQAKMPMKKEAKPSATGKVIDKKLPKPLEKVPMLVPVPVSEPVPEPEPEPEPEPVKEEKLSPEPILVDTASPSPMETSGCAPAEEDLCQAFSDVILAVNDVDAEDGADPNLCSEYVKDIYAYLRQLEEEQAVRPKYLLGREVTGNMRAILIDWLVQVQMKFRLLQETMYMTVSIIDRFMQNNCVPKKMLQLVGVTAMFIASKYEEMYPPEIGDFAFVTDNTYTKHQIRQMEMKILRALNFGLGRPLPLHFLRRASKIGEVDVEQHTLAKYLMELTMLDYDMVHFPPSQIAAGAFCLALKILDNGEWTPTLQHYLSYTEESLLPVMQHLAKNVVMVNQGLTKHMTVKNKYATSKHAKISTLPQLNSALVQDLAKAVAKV
Chain of CDK1/cyclin B1 (P06493 whole entry): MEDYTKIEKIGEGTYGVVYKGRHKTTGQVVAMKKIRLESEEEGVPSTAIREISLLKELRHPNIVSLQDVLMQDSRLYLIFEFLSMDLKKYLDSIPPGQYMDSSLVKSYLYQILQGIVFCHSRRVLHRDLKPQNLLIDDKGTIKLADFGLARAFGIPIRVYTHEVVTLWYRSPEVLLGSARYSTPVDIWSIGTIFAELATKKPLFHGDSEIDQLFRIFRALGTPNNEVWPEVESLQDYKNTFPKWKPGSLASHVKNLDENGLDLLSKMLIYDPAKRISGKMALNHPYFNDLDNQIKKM
Chain of CDK4/cyclin D1 (P11802 whole entry): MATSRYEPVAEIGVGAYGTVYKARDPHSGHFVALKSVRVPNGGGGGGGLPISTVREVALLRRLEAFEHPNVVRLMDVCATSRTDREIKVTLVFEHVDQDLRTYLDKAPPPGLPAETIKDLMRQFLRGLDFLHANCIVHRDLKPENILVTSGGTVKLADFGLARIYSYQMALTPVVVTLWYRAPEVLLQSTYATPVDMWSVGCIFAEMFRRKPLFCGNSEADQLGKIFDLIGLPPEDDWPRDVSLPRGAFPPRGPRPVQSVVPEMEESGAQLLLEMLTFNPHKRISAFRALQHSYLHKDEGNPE
Chain of CDK4/cyclin D1 (P24385 whole entry partner): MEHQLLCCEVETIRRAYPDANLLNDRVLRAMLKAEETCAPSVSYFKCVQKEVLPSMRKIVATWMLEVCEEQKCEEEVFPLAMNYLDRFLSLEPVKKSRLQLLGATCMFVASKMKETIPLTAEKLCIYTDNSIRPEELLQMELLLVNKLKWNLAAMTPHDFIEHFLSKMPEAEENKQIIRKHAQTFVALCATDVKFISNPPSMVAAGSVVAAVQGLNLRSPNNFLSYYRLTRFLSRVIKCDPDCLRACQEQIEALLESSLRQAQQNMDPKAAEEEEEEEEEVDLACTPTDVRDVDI
Chain of CDK6/cyclin D1 (Q00534 whole entry): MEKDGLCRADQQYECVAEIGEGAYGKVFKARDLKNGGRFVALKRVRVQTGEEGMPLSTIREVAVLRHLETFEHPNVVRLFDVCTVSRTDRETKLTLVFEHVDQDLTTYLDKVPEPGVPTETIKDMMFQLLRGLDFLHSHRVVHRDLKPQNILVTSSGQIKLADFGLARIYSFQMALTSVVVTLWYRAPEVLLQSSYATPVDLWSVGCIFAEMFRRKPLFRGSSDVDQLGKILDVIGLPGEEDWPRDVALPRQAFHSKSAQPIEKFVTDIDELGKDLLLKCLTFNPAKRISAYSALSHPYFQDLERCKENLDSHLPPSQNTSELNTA
Chain of CDK6/cyclin D1 (P24385 whole entry partner): as the sequence (P24385 whole entry partner) above
Chain of cellular CDK1 in HCT-116 cells (P06493 whole entry): as the sequence (P06493 whole entry) above

By IC50 is commonly meant the concentration needed to halve the response being measured. One may read the inhibition as how much of the control response was suppressed. On to `O=C(O)c1cccc(O)c1O` [2,3-DHBA, 2,3-dihydroxy-benzoic acid], for which the IC50 stood at 386 µM at CDK1/cyclin B1 (setting [5]), 386 µM at CDK1/cyclin B1 (setting [6]) and 1780 µM with HCT-116 cells. The “inhibition of CDK1 enzyme activity” value at CDK1/cyclin B1 amounted to 55%. Further, the “effect on CDK2 enzyme activity (in words)” value on CDK2/cyclin A2 [1] is on record as “did not inhibit; also recorded: either no or marginal effect”. In addition, the “effect on CDK4 enzyme activity (in words)” value on CDK4/cyclin D1 is given as “failed to inhibit; also recorded: either no or marginal effect”. Also, the “effect on CDK6 enzyme activity (in words)” value on CDK6/cyclin D1 is reported as “inhibited”. Further, the inhibition at 500 µM on CDK6/cyclin D1 came out at 28%. Also, the IC50 at 72 h in “MTT cytotoxicity assay” is about 1800 µM.

With `O=C(O)c1cc(O)cc(O)c1` [3,5-DHBA], the “effect on CDK1 enzyme activity (in words)” value on CDK1/cyclin B1 is given as “failed to inhibit”.

For `O=C(O)c1ccc(O)c(O)c1` [3,4-DHBA], the “effect on CDK1 enzyme activity (in words)” value at CDK1/cyclin B1 is given as “did not show any inhibition; also recorded: failed to inhibit”.

In the case of `Nc1ccc(O)c(C(=O)O)c1` [5-aminosalicylic acid, reference compound], the “effect on CDK1 enzyme activity (in words)” value at CDK1/cyclin B1 was “did not show any inhibition”; at CDK1/cyclin B1 (listed as 5-amino-salicylic acid), “failed to inhibit”.

As for `O=C(O)c1ccc(O)cc1O` [2,4-DHBA, 2,4-dihydroxybenzoic acid], the “inhibition of CDK1 enzyme activity” value on CDK1/cyclin B1 came out at 25%.

For `CC(=O)Oc1ccccc1C(=O)O` [Aspirin], at CDK1/cyclin B1, the “effect on CDK1 enzyme activity (in words)” value was “do not inhibit; also recorded: failed to inhibit”. Moreover, the “effect on CDK2 enzyme activity (in words)” value on CDK2/cyclin A2 [1] is recorded as “did not inhibit”. Besides, the “effect on CDK4 enzyme activity (in words)” value at CDK4/cyclin D1 is listed as “failed to inhibit”. For the same molecule, the “effect on CDK6 enzyme activity (in words)” value on CDK6/cyclin D1 is recorded as “did not affect”. Besides, in series [2], the “acetylation of cellular CDK1 (in words)” value is recorded as “acetylated in aspirin treated samples in a dose-dependent fashion”. In addition, the “effect on CDK2 enzyme activity (in words), previous study” value on CDK2/cyclin A2 [3] is “failed to inhibit”. Also, in [4], the oral bioavailability is reported as 40–50%.

With `O=C(O)c1c(O)cc(O)cc1O` [2,4,6-THBA, 2,4,6-trihydroxybenzoic acid], the IC50 against CDK1/cyclin B1 (setting [5]) was 226 µM; against CDK2/cyclin A2 [1], about 300 µM; in the series on HCT-116 cells, 785 µM. Moreover, at CDK1/cyclin B1, the “effect on CDK1 enzyme activity (in words)” value is “inhibited”. In addition, the “effect on CDK2 enzyme activity (in words)” value on CDK2/cyclin A2 [1] is given as “dose-dependent inhibition; also recorded: inhibited”. The “effect on CDK4 enzyme activity (in words)” value at CDK4/cyclin D1 is listed as “inhibited”. The values for the inhibition at 500 µM at CDK4/cyclin D1 (read-out: inhibition of CDK4 activity) and at CDK6/cyclin D1 were 45% and 40%, respectively. Further, on CDK6/cyclin D1, the “effect on CDK6 enzyme activity (in words)” value was “inhibited”. The IC50 at 72 h in “MTT cytotoxicity assay” worked out at 800 µM.

For the molecule `O=C(O)c1ccccc1` [benzoic acid, reference compound], on CDK1/cyclin B1, the “effect on CDK1 enzyme activity (in words)” value was “did not show any inhibition; also recorded: failed to inhibit”.

Regarding `CN1CC[C@H](c2c(O)cc(O)c3c(=O)cc(-c4ccccc4Cl)oc23)[C@H](O)C1` [flavopiridol, reference compound], the “effect on CDK1 enzyme activity (in words)” value on CDK1/cyclin B1 is given as “dose-dependently inhibited”.

For the molecule `O=C(O)c1c(O)cccc1O` [2,6-DHBA, 2,6-dihydroxybenzoic acid], the figures for the half-inhibitory concentration (IC50) on CDK1/cyclin B1 (setting [5]), against CDK1/cyclin B1 (setting [6]) and with HCT-116 cells were 365 µM, 365 µM and 1950 µM, respectively. Also, the “inhibition of CDK1 enzyme activity” value against CDK1/cyclin B1 turned out to be 65%. Besides, the “effect on CDK2 enzyme activity (in words)” value on CDK2/cyclin A2 [1] is “did not inhibit; also recorded: either no or marginal effect”. Besides, the “effect on CDK4 enzyme activity (in words)” value on CDK4/cyclin D1 is “failed to inhibit; also recorded: either no or marginal effect”. Further, the “effect on CDK6 enzyme activity (in words)” value at CDK6/cyclin D1 is listed as “inhibited”. Moreover, on CDK6/cyclin D1, the inhibition at 500 µM was 37%. In the series “MTT cytotoxicity assay”, this molecule registered an IC50 at 72 h of 1900 µM.

Take `O=C(O)c1cc(O)ccc1O` [2,5-DHBA, 2,5-dihydroxybenzoic acid]: the “inhibition of CDK1 enzyme activity” value at CDK1/cyclin B1 came out at 22%.

Usually half-life stands for the time in which the quantity being followed falls by half. `O=C(O)c1ccccc1O` [Salicylic acid, reference compound]: the “effect on CDK1 enzyme activity (in words)” value at CDK1/cyclin B1 is “do not inhibit; also recorded: failed to inhibit”. The “effect on CDK2 enzyme activity (in words)” value at CDK2/cyclin A2 [1] is reported as “did not inhibit”. In addition, the “effect on CDK4 enzyme activity (in words)” value at CDK4/cyclin D1 is recorded as “failed to inhibit”. In addition, on CDK6/cyclin D1, the “effect on CDK6 enzyme activity (in words)” value is recorded as “did not affect”. Further, the “effect on CDK2 enzyme activity (in words), previous study” value at CDK2/cyclin A2 [3] is given as “failed to inhibit”. Moreover, the half-life in [4] (depending upon the dose) is 4 to 6 h. Besides, the “conjugation with glycine to salicyluric acid” value in [4] (liver) is 20–65%.

Take `O=C(O)c1cc(O)c(O)c(O)c1` [3,4,5-THBA, gallic acid]: on CDK1/cyclin B1, the “effect on CDK1 enzyme activity (in words)” value is on record as “did not show any inhibitory effect; also recorded: failed to inhibit”.

The values above are taken from PMC5673027 (International Journal of Oncology, 2017).
